Test results published in ChEMBL document CHEMBL3046033, “Design, synthesis, crystal structure analysis, and insecticidal evaluation of phenylazoneonicotinoids” (2011).

Legend:
Format in all cases: functional
[1] = test system: Aphis craccivora; assay: Insecticidal activity against Aphis craccivora (cowpea aphid) assessed as mortality at 125 mg/L after 24 hr by leaf-dip method
Outline: (§1)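 Test solutions were made by dissolving compounds in N,N-dimethylformamide and diluting with water containing Triton X-100 (0.1 mg/L), giving a series of 500.0, 250.0 and 125.0 mg/L plus other concentrations for the cowpea aphid (Aphis craccivora) bioassay.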

[2] = test system: Aphis craccivora; assay: Insecticidal activity against Aphis craccivora (cowpea aphid) assessed as mortality at 250 mg/L after 24 hr by leaf-dip method; outline: as §1
[3] = test system: Aphis craccivora; assay: Insecticidal activity against Aphis craccivora (cowpea aphid) assessed as mortality at 500 mg/L after 24 hr by leaf-dip method; outline: as §1
[4] = test system: Aphis craccivora; assay: Insecticidal activity against Aphis craccivora (cowpea aphid) assessed as mortality after 24 hr by leaf-dip method; outline: as §1

| Compound | mortality at 125 µg/mL [1] [%] | mortality at 250 µg/mL [2] [%] | mortality at 500 µg/mL [3] [%] | LC50 [4] [µM] |
| --- | --- | --- | --- | --- |
| COc1ccccc1/N=N/C(=C1/NCCN1Cc1ccc(Cl)nc1)[N+](=O)[O-] | 35.5 | 76 | 91 |  |
| COc1cccc(OC)c1/N=N/C(=C1/NCCN1Cc1ccc(Cl)nc1)[N+](=O)[O-] | 100 | 100 | 100 | 9.9 |
| O=[N+]([O-])C(/N=N/c1ccc([N+](=O)[O-])cc1)=C1\NCCN1Cc1cnc(Cl)s1 |  |  | 12.1 |  |
| O=[N+]([O-])C(/N=N/c1c(Cl)cccc1Cl)=C1\NCCN1Cc1cnc(Cl)s1 |  |  | 18.2 |  |
| Cc1cccc(/N=N/C(=C2/NCCN2Cc2cnc(Cl)s2)[N+](=O)[O-])c1C |  |  | 61.7 |  |
| Cc1cccc(C)c1/N=N/C(=C1/NCCN1Cc1cnc(Cl)s1)[N+](=O)[O-] | 100 | 100 | 100 | 3.5 |
| Cc1cc(C)c(/N=N/C(=C2/NCCN2Cc2cnc(Cl)s2)[N+](=O)[O-])c(C)c1 | 100 | 100 | 100 |  |
| CCc1cccc(CC)c1/N=N/C(=C1/NCCN1Cc1cnc(Cl)s1)[N+](=O)[O-] | 100 | 100 | 100 | 11.8 |
| COc1ccc(/N=N/C(=C2/NCCN2Cc2cnc(Cl)s2)[N+](=O)[O-])cc1 |  |  | 11.8 |  |
| COc1cccc(OC)c1/N=N/C(=C1/NCCN1Cc1cnc(Cl)s1)[N+](=O)[O-] | 100 | 100 | 100 | 14.6 |
| O=[N+]([O-])C(/N=N/c1ccccc1)=C1\NCCN1Cc1ccc(Cl)nc1 |  |  | 31.2 |  |
| O=[N+]([O-])C(/N=N/c1ccc(F)cc1)=C1\NCCN1Cc1ccc(Cl)nc1 | 100 | 100 | 100 | 37.2 |
| O=[N+]([O-])C(/N=N/c1ccccc1F)=C1\NCCN1Cc1ccc(Cl)nc1 |  |  | 13 |  |
| O=[N+]([O-])C(/N=N/c1ccc(F)cc1F)=C1\NCCN1Cc1ccc(Cl)nc1 |  |  | 12.2 |  |
| O=[N+]([O-])C(/N=N/c1cccc(F)c1F)=C1\NCCN1Cc1ccc(Cl)nc1 |  |  | 25.1 |  |
| O=[N+]([O-])C(/N=N/c1ccc(F)c(Cl)c1)=C1\NCCN1Cc1ccc(Cl)nc1 |  |  | 8.6 |  |
| O=[N+]([O-])C(/N=N/c1ccccc1Cl)=C1\NCCN1Cc1ccc(Cl)nc1 |  |  | 7.1 |  |

| Compound | mortality at 125 µg/mL [1] [%] | mortality at 250 µg/mL [2] [%] | mortality at 500 µg/mL [3] [%] | LC50 [4] [µM] |
| --- | --- | --- | --- | --- |
| O=[N+]([O-])C(/N=N/c1c(Cl)cccc1Cl)=C1\NCCN1Cc1ccc(Cl)nc1 |  |  | 6.5 |  |
| O=[N+]([O-])C(/N=N/c1ccc(Br)cc1)=C1\NCCN1Cc1ccc(Cl)nc1 |  |  | 58.3 |  |
| O=[N+]([O-])C(/N=N/c1ccccc1I)=C1\NCCN1Cc1ccc(Cl)nc1 |  |  | 0 |  |
| O=[N+]([O-])C(/N=N/c1ccc([N+](=O)[O-])cc1)=C1\NCCN1Cc1ccc(Cl)nc1 |  |  | 4.7 |  |
| O=[N+]([O-])C(/N=N/c1ccccc1[N+](=O)[O-])=C1\NCCN1Cc1ccc(Cl)nc1 |  |  | 8.2 |  |
| Cc1ccccc1/N=N/C(=C1/NCCN1Cc1ccc(Cl)nc1)[N+](=O)[O-] |  |  | 52.5 |  |
| Cc1ccc(/N=N/C(=C2/NCCN2Cc2ccc(Cl)nc2)[N+](=O)[O-])cc1 |  |  | 56.6 |  |
| Cc1ccc(/N=N/C(=C2/NCCN2Cc2ccc(Cl)nc2)[N+](=O)[O-])cc1C |  |  | 19.7 |  |
| Cc1cccc(/N=N/C(=C2/NCCN2Cc2ccc(Cl)nc2)[N+](=O)[O-])c1C |  |  | 73.3 |  |
| Cc1cccc(C)c1/N=N/C(=C1/NCCN1Cc1ccc(Cl)nc1)[N+](=O)[O-] | 100 | 100 | 100 | 4.26 |
| Cc1cc(C)c(/N=N/C(=C2/NCCN2Cc2ccc(Cl)nc2)[N+](=O)[O-])c(C)c1 | 100 | 100 | 100 | 4.99 |
| Cc1cc(C(F)(C(F)(F)F)C(F)(F)F)cc(C)c1/N=N/C(=C1/NCCN1Cc1ccc(Cl)nc1)[N+](=O)[O-] |  |  | 12.2 |  |
| CCc1cccc(C)c1/N=N/C(=C1/NCCN1Cc1ccc(Cl)nc1)[N+](=O)[O-] | 100 | 100 | 100 | 3.74 |
| CCc1cccc(CC)c1/N=N/C(=C1/NCCN1Cc1ccc(Cl)nc1)[N+](=O)[O-] | 100 | 100 | 100 | 2.8 |
| CC(C)c1cccc(C(C)C)c1/N=N/C(=C1/NCCN1Cc1ccc(Cl)nc1)[N+](=O)[O-] | 100 | 100 | 100 | 13.8 |
| COc1ccc(/N=N/C(=C2/NCCN2Cc2ccc(Cl)nc2)[N+](=O)[O-])cc1 |  |  | 47.5 |  |
| O=[N+]([O-])/N=C1\NCCN1Cc1ccc(Cl)nc1 [IMIDACLOPRID] | 100 | 100 | 100 | 35 |
